SKN-1 block: blocks SKN-1 activity in C. elegans | 360,000 compounds, 0.49% hits | C. elegans VP596 Pgst-4::GFP/RFP ratio, acrylamide-induced, 24 h | inhibition, % at 21.8 µM | AID 624304;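 active = interference check ratio from 0.5 to 1.5 plus GFP to RFP signal ratio inhibition reaching or exceeding a fixed threshold, cut at about 30% in these data, passing the limit was not always enough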
CSN inh: blocks human CSN-mediated cullin deneddylation. Q92905. inhibition, % at 12.5 µM. 360,000 compounds, 0.38% hits. Purified CSN, SCF-Nedd8-OG deneddylation, fluorescence polarization;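 active = pattern-corrected inhibition above about 35%, with an unprinted fluorescence ratio check between 0.5 and 1.5, limit read from the data, passing the limit was not always enough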;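 also: 0% = enzyme with substrate and 100% = substrate without enzyme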
Target sequence (Q92905 whole entry, looked up, one chain of several): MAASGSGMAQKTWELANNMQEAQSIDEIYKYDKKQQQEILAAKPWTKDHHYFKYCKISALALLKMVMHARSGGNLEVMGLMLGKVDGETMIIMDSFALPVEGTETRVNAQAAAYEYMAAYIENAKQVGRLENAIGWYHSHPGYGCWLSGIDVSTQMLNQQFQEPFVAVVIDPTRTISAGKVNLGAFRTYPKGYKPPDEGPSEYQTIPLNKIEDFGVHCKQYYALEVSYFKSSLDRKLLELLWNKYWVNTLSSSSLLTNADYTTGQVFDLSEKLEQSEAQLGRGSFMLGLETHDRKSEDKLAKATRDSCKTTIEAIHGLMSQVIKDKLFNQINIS
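Test system: purified human Csn5 enzyme expressed in HEK293T cells. Amount: 0.24 nM enzyme. Reagent: SCFSkp2-Nedd8OG substrate at 10 nM final. Schedule: 90 min incubation of compound, enzyme and substrate at room temperature. Detection: fluorescence polarization. Read-out: % inhibition of substrate cleavage by Csn5.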
DNMT1 block: inhibitors of human DNMT1. DNMT1 molecular beacon, Hinp1I cleavage, fluorescence. inhibition (reported as % activation of signal), % at 10 µM. 360,000 compounds, 0.83% hits. AID 588458; in the data active = inhibition above about 50%
Rpn11 block: blocks the human proteasome subunit Rpn11; O00487; human 26S proteasome, Ub4-pepOG fluorescence polarization; 20S core pre-blocked with epoxomicin; inhibition, % at 20 µM; 360,000 compounds, 0.59% hits; AID 588493;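 active = inhibition at 20 µM, scaled to each plate's controls, above about 33%, limit read from the data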
SUMO1 PPI mod: alters human SUMO1 binding to SIM partners. SUMO1 binding to a labelled peptide, TR-FRET, 1 h. inhibition, % at 20 µM. 360,000 compounds, 0.33% hits. AID 602429; in the data active = inhibition above about 37%
Target sequence (P63165 whole entry, looked up): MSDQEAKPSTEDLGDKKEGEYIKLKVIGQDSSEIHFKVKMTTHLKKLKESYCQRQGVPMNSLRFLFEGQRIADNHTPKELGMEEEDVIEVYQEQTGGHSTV
MT1-MMP act inh: blocks activation of human MT1-MMP. P50281. HT1080 RFP-PRO-GFP cells, GFP/RFP ratio fluorescence, overnight; percent of plate control window, DMSO zero. GFP/RFP ratio change, % at 20 µM. 360,000 compounds, 0.061% hits;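 active = GFP/RFP ratio change of at least 30% with cell ATP level not reduced by more than half and red fluorescence within 50% of control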
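Read-out: GFP/RFP fluorescence ratio; Test system: RFP-PRO-GFP reporter HT1080 cells; Compound dosing: single-point 20 µM compound, 1% DMSO; Times: overnight compound exposure at 37 °C.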
DNMT1 interf DR: beacon fluorescence artifact, dose response counter-screen; AID 602382; IC50, µM; 200 tested, under 10 active; molecular beacon fluorescence, spectral interference counter-screen; shares compounds with DNMT1 block; call rule not given here
DNMT1 confirm: DNMT1 inhibition confirmation, single concentration | shares compounds with DNMT1 block | DNMT1 molecular beacon HinP1I cleavage, fluorescence | inhibition, % at 10 µM | 2,300 compounds, 8% hits | AID 602385;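 active = average inhibition of at least 30% in the single-concentration confirmation test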
Beacon interf: beacon fluorescence artifact counter-screen; shares compounds with DNMT1 block; DNMT1 molecular beacon spectral interference counterscreen, fluorescence 485/520; 2,300 compounds, 1% hits; activation (fluorescence interference), % at 10 µM; AID 602387;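 active = activation of at least 30% at 10 µM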;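 also: DNMT1 catalytic domain with a HinP1I cleavage step and a FAM/dabcyl DNA beacon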
Starred values were filed as active, the others as inactive; · = no result given. Only some compounds are listed: those with a hit (about 2.3% of all), similar ones and a draw of the others.

SMILES | SKN-1 block | CSN inh | DNMT1 block | Rpn11 block | SUMO1 PPI mod | MT1-MMP act inh | DNMT1 confirm | Beacon interf | others
O=C(CC[C@H]1O[C@@H](n2ccc(=O)[nH]c2=O)[C@H](O)[C@@H]1O)N1CCN(Cc2cccc3ccccc23)CC1 | 0 | 2 | 85* | -8 | 4 | 1 | 0 | 6
Cc1occc1-c1nnc(SCC(N)=O)n1Cc1ccccc1 | 10 | -11 | 3 | 2 | -2 | 3 | · | ·
O=C(c1ccc2c(=O)n3c(nc2c1)CCC3)N1CCN(S(=O)(=O)c2cccc(F)c2)CC1 | -15 | -5 | 79* | 6 | 4 | -2 | -10 | 3
COc1cc(O)c(C(C)=O)c(CC(=O)O)c1 | 6 | 35* | 50* | -33 | 4 | -4 | 10 | -1
Oc1ccc(/C=N/Nc2ccnc3cc(Cl)ccc23)c(O)c1 | -10 | 24 | 84* | 31 | 112* | -3 | 4 | 0
COc1ccc(OC)c(-c2csc(NC(=O)Cc3ccc(F)cc3)n2)c1 | 6 | 6 | -4 | 3 | 0 | -5 | · | ·
CCOC(=O)C(=O)N(C)c1c(CC)nc2c(OCCC3CCCCC3)cccn12 | 6 | 6 | -4 | 2 | 5 | 1 | · | ·
COc1ccc(OC)c(NC(=O)C2(C)CCN2Cc2ccsc2)c1 (stereo not drawn) | 16 | 3 | -2 | 6 | 4 | 2 | · | ·
COc1ccc2ccccc2c1C(O)c1nccn1C (stereo not drawn) | 20 | -68 | 62* | -216 | -19 | -244 | 0 | 2
N=C1C=CC(=C(c2ccc(N)cc2)c2ccc(N)cc2)C=C1 | 60* | 11 | -32 | 39 | 22 | 93 | · | ·
COc1ccc(NC(=O)c2ccc(OC(F)F)cc2)cc1Cl | 4 | 1 | -14 | -7 | 3 | 3 | · | ·
COC(=O)[C@H](C)N1C/C=C\COc2c(Cl)cc(Cl)cc2S1(=O)=O | -14 | -3 | 4 | -6 | 6 | 1 | · | ·
COc1ccc2c(c1)C1=NN(/C(C)=C/C(C)=O)C(c3ccc(F)cc3)C1CC2 (stereo not drawn) | 1 | 3 | -12 | 15 | -6 | -4 | · | ·
O=C(c1cc2ccccc2c(=O)o1)N1CCCc2ccccc21 | 5 | 12 | 2 | -1 | -7 | 2 | · | ·
Cc1ccccc1OCc1nc2ccc(S(=O)(=O)N3CCOCC3)cc2[nH]1 | 1 | 1 | 4 | -5 | 4 | 3 | · | ·
CCc1ccc(/C=N/N2CCN(c3ccccn3)CC2)cc1 | 21 | 1 | 75* | -20 | -1 | 6 | 2 | 3
C[C@@H]1CN([C@@H](C)CO)C(=O)c2cc(NS(=O)(=O)c3ccc(F)cc3)ccc2O[C@@H](C)CCCCO[C@H]1CN(C)C(=O)NC1CCCCC1 | -13 | 1 | -4 | -4 | 5 | 0 | · | ·
N#CC(C(=O)NC1CCCCC1)c1nc2ccccc2nc1N1CCN(c2ccccc2F)CC1 (stereo not drawn) | 12 | 3 | 1 | 6 | -1 | -12 | · | ·
CCOC(=O)C1CCN(c2nc3ccccc3nc2C(C#N)C(=O)OC(C)COC)CC1 (stereo not drawn) | -25 | 4 | 2 | 10 | -16 | -24 | · | ·
COc1ccc(S(=O)(=O)N2Cc3ccccc3CC2C(=O)O)cc1 (stereo not drawn) | -9 | 14 | 60* | 2 | 19 | -4 | 0 | -1
O=C1Nc2ccccc2CCc2ccccc21 | 4 | 0 | 4 | -2 | 1 | 0 | · | ·
COc1ccc(Cl)cc1-c1cc(C(=O)N[C@H](C)c2ccccc2)[nH]n1 | -3 | -1 | -6 | 3 | 2 | -4 | · | ·
CN(C)S(=O)(=O)c1ccc2c(c1)C(=NO)c1cc(S(=O)(=O)N(C)C)ccc1-2 | 5 | -4 | -1 | -6 | -3 | -3 | · | ·
O=C(Nc1ccc(N2CCCC2)cc1)c1ccc([N+](=O)[O-])cc1Cl | 8 | 9 | 74* | 3 | -10 | 0 | 1 | -2
COC(=O)C1(C(=O)OC)C/C=C\CN(S(=O)(=O)c2ccccc2[N+](=O)[O-])CC1 | 15 | 3 | · | · | -11 | 4 | · | ·
SMILES | SKN-1 block | CSN inh | DNMT1 block | Rpn11 block | SUMO1 PPI mod | MT1-MMP act inh | DNMT1 confirm | Beacon interf | others
COc1cc(O)c(C(C)=O)c(OC)c1 | -5 | -4 | 4 | 2 | -2 | -2 | · | ·
c1ccc(COc2ncnc3c2ncn3CCCNCC(c2ccccc2)c2ccccc2)cc1 | 10 | 5 | -2 | -10 | -37 | -26 | · | ·
CCCS(=O)(=O)N1CCCC(C(=O)Oc2ccc(OC)cc2)C1 (stereo not drawn) | -2 | -2 | 83* | -1 | -1 | -1 | 0 | 2
O=C(COC(=O)c1ccccc1Oc1ccccc1)NCc1ccco1 | -12 | 6 | 55* | 1 | 2 | 0 | 10 | 4
O=C(c1ccc(S(=O)(=O)Cc2cc(F)ccc2F)c([N+](=O)[O-])c1)N1CCOCC1 | -13 | -9 | 6 | -5 | -36 | 6 | · | ·
COc1ccc(CN(CCN(C)C)c2ccccn2)cc1 | -5 | -2 | 0 | 0 | 5 | 2 | · | ·
COc1ccc(CNC(=O)c2nnn(Cc3ccc(OC)cc3)c2N)cc1 | 4 | 4 | 0 | 4 | 7 | 2 | · | ·
O=C(N/N=C/c1cccc(F)c1)c1cc(-c2ccco2)nc2ccccc12 | 26 | 57 | 97* | 26 | 22 | -12 | 68* | 2 | DNMT1 interf DR=>99
O=C1NC(=O)C2(N1)C(=O)c1cccc3cccc2c13 (stereo not drawn) | 1 | -72 | 92* | -201 | -16 | -83 | 49* | 70*
COc1ccccc1C1=NC(c2ccc(F)cc2)N=C1C (stereo not drawn) | 11 | 6 | 74* | -5 | 1 | 3 | 3 | 2
CCOc1ccc(N(CC(=O)Nc2ccc(C)cc2C)S(C)(=O)=O)cc1 | -28 | 3 | 71* | -12 | -3 | -2 | -2 | 0
C[C@H]1CN([C@@H](C)CO)C(=O)CCCn2nncc2CO[C@H]1CN(C)S(=O)(=O)c1ccc2ccccc2c1 | -17 | 3 | 6 | 6 | -4 | 6 | · | ·
CC(=O)c1cccc(OCC(=O)N(C)CC(=O)NCc2ccco2)c1 | -14 | 23 | 96* | -20 | 17 | -3 | 52* | 1 | DNMT1 interf DR=>99
